Experimental data pooled from the literature.
Compare with care: the assays were run in different laboratories.
Target: Inhibitor of nuclear factor kappa-B kinase subunit beta (IKBKB, Homo sapiens, UniProt O14920)
Residues used in one study (O14920 1-756): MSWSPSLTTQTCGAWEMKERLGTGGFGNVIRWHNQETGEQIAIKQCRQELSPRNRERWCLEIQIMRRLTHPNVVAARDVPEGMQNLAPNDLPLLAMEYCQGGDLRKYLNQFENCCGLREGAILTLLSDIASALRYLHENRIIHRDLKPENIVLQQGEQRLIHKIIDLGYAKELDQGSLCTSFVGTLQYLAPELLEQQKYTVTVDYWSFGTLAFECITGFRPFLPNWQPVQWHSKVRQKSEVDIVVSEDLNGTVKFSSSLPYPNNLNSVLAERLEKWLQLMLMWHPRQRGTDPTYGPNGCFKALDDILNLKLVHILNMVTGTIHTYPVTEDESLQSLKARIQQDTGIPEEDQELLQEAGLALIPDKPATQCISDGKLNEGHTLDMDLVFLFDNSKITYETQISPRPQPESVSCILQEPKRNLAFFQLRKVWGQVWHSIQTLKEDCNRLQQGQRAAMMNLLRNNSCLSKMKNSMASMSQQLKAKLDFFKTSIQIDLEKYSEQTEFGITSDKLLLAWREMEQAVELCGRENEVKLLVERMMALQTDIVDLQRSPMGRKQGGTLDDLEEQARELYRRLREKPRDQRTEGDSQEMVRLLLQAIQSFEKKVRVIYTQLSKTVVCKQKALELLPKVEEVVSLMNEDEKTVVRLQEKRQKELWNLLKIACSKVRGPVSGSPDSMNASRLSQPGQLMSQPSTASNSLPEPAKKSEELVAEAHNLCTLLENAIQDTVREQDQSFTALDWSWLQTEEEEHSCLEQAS

SMILES | assay | conditions | endpoint | result
N#Cc1ccc(NC(=O)Nc2ccccc2)cc1 | cell-free assay, competition with immobilised ligand | 25 µM | remaining binding | 100%
CO[C@@H]1[C@H](N(C)C(=O)c2ccccc2)C[C@H]2O[C@]1(C)n1c3ccccc3c3c4c(c5c6ccccc6n2c5c31)C(=O)NC4 | enzyme activity, inhibitor | 1 µM | inhibition | 13%
C#Cc1cnc(Nc2ccnc(CO)c2)nc1Nc1ccccc1S(C)(=O)=NC#N (centres unmarked) | cell-free assay | 1 µM | remaining signal | 97%
CN1CCN(C(=O)c2ccc(NC(=O)Nc3ccc(N(C)c4ccnc(Nc5ccc(CS(C)(=O)=O)cc5)n4)cc3)cc2)CC1 | binding, competition with immobilised ligand | 1 µM | remaining binding | 70%
COc1ccc2oc(-c3ccc4nc(N)oc4c3)c/c(=N\c3ccccc3NC(=O)CCN)c2c1 | binding | 1 µM | remaining binding | 102%
C=CC(=O)N1CCC[C@@H](n2nc(-c3ccc(Oc4ccccc4)cc3)c3c(N)ncnc32)C1 | enzyme activity, inhibitor | 1 µM | inhibition | 30%
Cc1ccc(NC(=O)c2ccnc(C(F)(F)F)c2)cc1-c1cc(OCCO)nc(N2CCOCC2)c1 | binding, competition with immobilised ligand | 1 µM | remaining binding | 97%
CCCCC(=O)Nc1ccc(-c2ccc3ncn(CCC)c(=O)c3c2)cn1 | binding, competition with immobilised ligand | 0.5 µM | remaining binding | 100%
